Measured values: publication PMC10234138 (Journal of Enzyme Inhibition and Medicinal Chemistry, 2023)
Where “and” joins values, the source holds several entries; their conditions need not be identical. Equal entries are not always repeated.

Assays:
[1] = tested on: Panc-1 (pancreas cancer cell line); assay: Antiproliferative assay, Panc-1; assay type: cell-based; settings: Homo sapiens, PANC-1, read-out: Antiproliferative activity IC50 ± SEM, Panc-1
[2] = tested on: HT-29 (colon cancer cell line); assay: Antiproliferative assay, HT-29; assay type: cell-based; settings: Homo sapiens, HT-29, read-out: Antiproliferative activity IC50 ± SEM, HT-29
[3] = Cell viability assay; assay type: cell-based; settings: human, MCF-10A mammary gland epithelial cells
[4] = tested on: A-549 (epithelial cancer cell line); assay: Antiproliferative assay, A-549; assay type: cell-based; settings: Homo sapiens, A549, read-out: Antiproliferative activity IC50 ± SEM, A-549
[5] = tested on: MCF-7 (breast cancer cell line); assay: Antiproliferative assay, MCF-7; assay type: cell-based; settings: Homo sapiens, MCF7, read-out: Antiproliferative activity IC50 ± SEM, MCF-7
[6] = tested on: four cancer cell lines (A-549, MCF-7, Panc-1, HT-29); assay: Antiproliferative assay, average over four cancer cell lines; assay type: cell-based, human; settings: for GI50: Homo sapiens, read-out: Antiproliferative activity, Average (GI50)
[7] = molecular target: EGFR^WT (Homo sapiens, UniProt P00533); assay: EGFR inhibitory assay; assay type: biochemical
Sequence of EGFR^WT (P00533 669-1210): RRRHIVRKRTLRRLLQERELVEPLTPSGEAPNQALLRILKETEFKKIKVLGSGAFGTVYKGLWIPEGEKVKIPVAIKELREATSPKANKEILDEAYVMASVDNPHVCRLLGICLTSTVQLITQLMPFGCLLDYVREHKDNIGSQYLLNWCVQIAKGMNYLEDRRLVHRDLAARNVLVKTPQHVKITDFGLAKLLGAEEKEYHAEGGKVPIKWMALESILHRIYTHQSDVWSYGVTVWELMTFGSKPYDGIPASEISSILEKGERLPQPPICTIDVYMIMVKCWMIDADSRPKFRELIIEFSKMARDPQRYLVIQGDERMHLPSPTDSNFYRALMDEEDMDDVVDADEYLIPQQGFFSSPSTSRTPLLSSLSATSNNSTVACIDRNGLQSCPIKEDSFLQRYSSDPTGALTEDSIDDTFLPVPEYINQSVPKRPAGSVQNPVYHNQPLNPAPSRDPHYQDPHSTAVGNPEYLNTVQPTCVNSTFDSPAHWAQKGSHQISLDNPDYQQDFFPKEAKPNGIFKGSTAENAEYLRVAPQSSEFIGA

[8] = tested on: Caspase-8; assay: Caspase-8 assay in Panc-1; assay type: cell-based, human; settings: Panc-1 cells; for Caspase-8 Fold change: vs control untreated cells
[9] = tested on: Bcl-2; assay: Bcl-2 assay in Panc-1; assay type: cell-based, human; settings: Panc-1 cells; for Bcl-2 Fold reduction: vs control untreated cells
[10] = tested on: Caspase-3; assay: Caspase-3 assay in Panc-1; assay type: cell-based, human; settings: Panc-1 cells; for Caspase-3 Fold change: vs control untreated cells
[11] = molecular target: EGFR^T790M (Homo sapiens, UniProt P00533, T790M); assay: biochemical
Sequence of EGFR^T790M (P00533 25-1210 T790M): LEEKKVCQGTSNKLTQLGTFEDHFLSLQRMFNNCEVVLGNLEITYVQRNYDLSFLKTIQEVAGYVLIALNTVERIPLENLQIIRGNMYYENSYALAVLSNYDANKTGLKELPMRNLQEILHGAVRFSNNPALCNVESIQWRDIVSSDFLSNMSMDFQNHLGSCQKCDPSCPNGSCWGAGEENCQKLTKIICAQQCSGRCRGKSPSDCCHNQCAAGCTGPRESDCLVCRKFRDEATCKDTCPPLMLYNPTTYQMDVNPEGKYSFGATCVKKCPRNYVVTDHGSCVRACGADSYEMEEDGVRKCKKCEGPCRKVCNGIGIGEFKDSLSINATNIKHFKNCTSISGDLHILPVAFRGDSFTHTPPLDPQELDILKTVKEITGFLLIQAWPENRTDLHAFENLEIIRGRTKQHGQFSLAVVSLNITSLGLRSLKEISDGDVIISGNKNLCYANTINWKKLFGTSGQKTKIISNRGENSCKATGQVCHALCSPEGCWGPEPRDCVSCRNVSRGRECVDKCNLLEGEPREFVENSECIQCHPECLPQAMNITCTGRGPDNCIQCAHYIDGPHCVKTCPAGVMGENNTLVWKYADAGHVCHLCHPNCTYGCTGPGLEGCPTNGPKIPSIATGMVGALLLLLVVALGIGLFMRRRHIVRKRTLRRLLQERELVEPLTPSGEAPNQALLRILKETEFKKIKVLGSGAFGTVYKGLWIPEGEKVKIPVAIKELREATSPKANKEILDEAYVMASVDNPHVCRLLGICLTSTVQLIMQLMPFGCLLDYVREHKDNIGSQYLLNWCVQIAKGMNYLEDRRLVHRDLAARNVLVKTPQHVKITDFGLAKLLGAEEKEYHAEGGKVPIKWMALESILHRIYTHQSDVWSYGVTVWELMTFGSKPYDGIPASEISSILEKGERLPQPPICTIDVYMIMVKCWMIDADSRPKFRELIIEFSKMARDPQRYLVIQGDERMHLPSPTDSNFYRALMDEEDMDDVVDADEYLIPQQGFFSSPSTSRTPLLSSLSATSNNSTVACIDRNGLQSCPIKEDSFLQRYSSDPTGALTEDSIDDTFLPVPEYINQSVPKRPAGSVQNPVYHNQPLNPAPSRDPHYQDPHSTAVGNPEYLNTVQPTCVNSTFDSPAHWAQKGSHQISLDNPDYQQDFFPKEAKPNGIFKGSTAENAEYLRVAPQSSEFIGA

[12] = tested on: Bax; assay: Bax assay in Panc-1; assay type: cell-based, human; settings: Panc-1 cells; for Bax Fold change: vs control untreated cells
How it was run: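 Bax protein in treated Panc-1 cells, read as concentration in pg/mL. Fold induction is relative to untreated Panc-1 control cells. Staurosporine serves as reference compound.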

[13] = antiproliferative, four cancer cell lines

| IC50 [1] [nM] | IC50 [2] [nM] | IC50 [4] [nM] | IC50 [5] [nM] | GI50 [6] [nM] | fold less potent than compound 5f (GI50) [6, 13] [fold] | IC50 [7] [nM] | fold more potent than compound 5b (GI50) [6, 13] [fold] | IC50 [11] [nM] | Structure (SMILES) | viability at 96 h, 50 µM [3] [%] | Caspase-8 Conc [8] [ng/mL] | Caspase-8 Fold change [8] | Bcl-2 Conc [9] [ng/mL] | Bcl-2 Fold reduction [9] | Caspase-3 Conc [10] [pg/mL] | Bax Conc [12] | Bax Fold change [12] | Caspase-3 Fold change [10] | Caspase-3 Fold change ([10]; listed as 5 g) | Bax Conc ([12]; listed as 5 g) [pg/mL] |
| --- | --- | --- | --- | --- | --- | --- | --- | --- | --- | --- | --- | --- | --- | --- | --- | --- | --- | --- | --- | --- |
| 73 ± 7 | 75 ± 8 | 75 ± 8 | 79 ± 8 | 76 | 2.5 | – | – | – | CO/C=C/c1c(C(=O)NCCc2ccccc2)[nH]c2ccc(Cl)cc12 [Compound 5a, (E)-5-Chloro-3–(2-methoxyvinyl)-N-phenethyl-1H-indole-2-carboxamide] | 91 | – | – | – | – | – | – | – | – | – | – |
| 75 ± 7 | 78 ± 7 | 76 ± 7 | 79 ± 7 | 77 | – | – | – | – | CO/C=C/c1c(C(=O)NCCc2ccc(N3CCCCC3)cc2)[nH]c2ccc(Cl)cc12 [Compound 5b, (E)-5-chloro-3–(2-methoxyvinyl)-N-(4-(piperidin-1-yl)phenethyl)-1H-indole-2-carboxamide] | 89 | – | – | – | – | – | – | – | – | – | – |
| 45 ± 5 | 47 ± 5 | 45 ± 5 | 49 ± 5 | 47 | – | 102 ± 7 | 1.6 | – | CO/C=C/c1c(C(=O)NCCc2cccc(N3CCCCC3)c2)[nH]c2ccc(Cl)cc12 [Compound 5c, (E)-5-chloro-3–(2-methoxyvinyl)-N-(3-(piperidin-1-yl)phenethyl)-1H-indole-2-carboxamide] | 87 | – | – | – | – | – | – | – | – | – | – |
| 35 ± 3 | 38 ± 4 | 34 ± 4 | 38 ± 3 | 36 | – | 85 ± 5 | – | – | CO/C=C/c1c(C(=O)NCCc2ccc(N(C)C)cc2)[nH]c2ccc(Cl)cc12 [Compound 5d, (E)-5-chloro-N-(4-(dimethylamino)phenethyl)-3-(2-methoxyvinyl)-1H-indole-2-carboxamide] | 89 | – | – | – | – | – | – | – | – | – | – |
| 67 ± 7 | 71 ± 7 | 70 ± 7 | 73 ± 7 | 70 | – | – | – | – | CO/C=C/c1c(C(=O)NCCc2ccc(N3CCCC3)cc2)[nH]c2ccc(Cl)cc12 [Compound 5e, (E)-5-chloro-3-(2-methoxyvinyl)-N-(4-(pyrrolidin-1-yl)phenethyl)-1H-indole-2-carboxamide] | 90 | – | – | – | – | – | – | – | – | – | – |
| 27 ± 3 | 30 ± 3 | 28 ± 3 | 30 ± 3 | 29 | – | 68 ± 4 | – | 9.5 ± 2 | CO/C=C/c1c(C(=O)NCCc2ccc(N3CCCC3C)cc2)[nH]c2ccc(Cl)cc12 (stereo not drawn) [Compound 5f, (E)-5-chloro-3-(2-methoxyvinyl)-N-(4-(2-methylpyrrolidin-1-yl)phenethyl)-1H-indole-2-carboxamide] | 87 | 2.10 | 25 | 0.80 | 6 | 560.2 ± 5.0 | 305 pg/mL and 305.50 pg/mL | 37 | – | – | – |
| 30 ± 3 | 32 ± 3 | 30 ± 3 | 32 ± 3 | 31 | – | 74 ± 5 | – | 11.9 ± 3 | CO/C=C/c1c(C(=O)NCCc2ccc(N3CCOCC3)cc2)[nH]c2ccc(Cl)cc12 [Compound 5g, (E)-5-chloro-3-(2-methoxyvinyl)-N-(4-morpholinophenethyl)-1H-indole-2-carboxamide] | 89 | 1.97 | 23 | 0.84 | 6 | 542.5 ± 5.0 | 299.40 pg/mL | 36 | 8.3 | approximately 8 | 299 |
| 85 ± 9 | 89 ± 9 | 89 ± 9 | 92 ± 9 | 89 | – | – | – | – | CO/C=C/c1c(C(=O)NC(CO)Cc2ccccc2)[nH]c2ccc(Cl)cc12 (stereo not drawn) [Compound 6a, (E)-5-chloro-N-(1-hydroxy-3-phenylpropan-2-yl)-3-(2-methoxyvinyl)-1H-indole-2-carboxamide] | 86 | – | – | – | – | – | – | – | – | – | – |
| 97 ± 10 | 104 ± 10 | 102 ± 10 | 105 ± 10 | 102 | – | – | – | – | CO/C=C/c1c(C(=O)NC2c3ccccc3-c3ccccc32)[nH]c2ccc(Cl)cc12 [Compound 6b, (E)-5-chloro-N-(9H-fluoren-9-yl)-3-(2-methoxyvinyl)-1H-indole-2-carboxamide] | 87 | – | – | – | – | – | – | – | – | – | – |
| 62 ± 6 | 64 ± 6 | 67 ± 6 | 69 ± 6 | 66 | – | – | – | – | CO/C=C/c1c(C(=O)NCc2ccccc2)[nH]c2ccc(Cl)cc12 [Compound 6c, (E)-N-benzyl-5-chloro-3-(2-methoxyvinyl)-1H-indole-2-carboxamide] | 85 | – | – | – | – | – | – | – | – | – | – |
| 81 ± 8 | 85 ± 8 | 85 ± 8 | 87 ± 8 | 85 | – | – | – | – | CO/C=C/c1c(C(=O)N2CCN(c3ccccc3)CC2)[nH]c2ccc(Cl)cc12 [Compound 6d, (E)-(5-chloro-3–(2-methoxyvinyl)-1H-indol-2-yl)(4-phenylpiperazin-1-yl) methanone] | 89 | – | – | – | – | – | – | – | – | – | – |
| 43 ± 4 | 45 ± 5 | 45 ± 5 | 47 ± 5 | 45 | – | 98 ± 7 | – | – | CO/C=C/c1c(C(=O)N2CCC(Cc3ccccc3)CC2)[nH]c2ccc(Cl)cc12 [Compound 6e, (E)-(4-benzylpiperidin-1-yl)(5-chloro-3–(2-methoxyvinyl)-1H-indol-2-yl) methanone] | 91 | – | – | – | – | – | – | – | – | – | – |
| 38 ± 4 | 42 ± 4 | 40 ± 4 | 42 ± 4 | 41 | – | 93 ± 6 | – | – | CO/C=C/c1c(C(=O)NCc2nc3ccccc3[nH]2)[nH]c2ccc(Cl)cc12 [Compound 6f, (E)-N-((1H-benzo[d]imidazol-2-yl)methyl)-5-chloro-3–(2-methoxyvinyl)-1H-indole-2-carboxamide] | 89 | – | – | – | – | – | – | – | – | – | – |
| 51 ± 5 | 55 ± 5 | 53 ± 5 | 57 ± 5 | 54 | – | – | – | – | O=c1c2[nH]c3ccc(Cl)cc3c2ccn1CCc1ccccc1 [Compound 7a, 6-chloro-2-phenethyl-2,9-dihydro-1H-pyrido[3,4-b]indol-1-one] | 90 | – | – | – | – | – | – | – | – | – | – |
| 55 ± 5 | 57 ± 6 | 57 ± 6 | 59 ± 6 | 57 | – | – | – | – | O=c1c2[nH]c3ccc(Cl)cc3c2ccn1CCc1ccc(N2CCCCC2)cc1 [Compound 7b, 6-chloro-2–(4-(piperidin-1-yl)phenethyl)-2,9-dihydro-1H-pyrido[3,4-b]indol-1-one] | 89 | – | – | – | – | – | – | – | – | – | – |
| 30 ± 3 | 30 ± 3 | 30 ± 3 | 40 ± 3 | 33 | – | – | – | – | C#Cc1cccc(Nc2ncnc3cc(OCCOC)c(OCCOC)cc23)c1 [Erlotinib, reference compound] | – | – | – | – | – | – | – | – | – | – | – |
| – | – | – | – | – | – | – | – | – | CN[C@@H]1C[C@H]2O[C@@](C)([C@@H]1OC)n1c3ccccc3c3c4c(c5c6ccccc6n2c5c31)C(=O)NC4 [Staurosporine, reference compound] | – | 1.75 | 21 | 0.98 | 5 | 503.2 ± 4.0 | 276 pg/mL and 276.20 pg/mL | – | 7.6 | – | – |
